# Activity calls are given as the source filed them. The rule behind the calls is not given here.
# How the values were obtained:
# [1] = target: Serine/threonine-protein kinase 16 (Homo sapiens) (UniProt O75716); assay: Inhibition of human STK16 (11 to 305 amino acid residues) expressed in bacterial expression system at 1 uM in presence of [gamma-33P]-ATP […]
# Procedure, shortened: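 Broad kinome panel of 369 kinases screened at 1 µM test concentration.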
# [2] = target: Cyclin-dependent kinase 1/cyclin B1 (Homo sapiens) (UniProt P06493+P14635); assay: Inhibition of CDK1/cyclin B (unknown origin) in presence of [gamma-33P]-ATP […]; type: protein-complex assay
# Chain of Cyclin-dependent kinase 1/cyclin B1 (Homo sapiens) (P06493 whole entry, looked up): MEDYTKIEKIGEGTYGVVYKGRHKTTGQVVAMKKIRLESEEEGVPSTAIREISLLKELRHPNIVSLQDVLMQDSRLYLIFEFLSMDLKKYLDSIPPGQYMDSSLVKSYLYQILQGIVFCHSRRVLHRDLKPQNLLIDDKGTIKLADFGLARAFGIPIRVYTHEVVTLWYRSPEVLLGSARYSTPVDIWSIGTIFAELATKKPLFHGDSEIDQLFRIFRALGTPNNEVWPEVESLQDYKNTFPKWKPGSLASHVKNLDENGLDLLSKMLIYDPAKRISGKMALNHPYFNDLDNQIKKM
# Chain of Cyclin-dependent kinase 1/cyclin B1 (Homo sapiens) (P14635 whole entry, looked up): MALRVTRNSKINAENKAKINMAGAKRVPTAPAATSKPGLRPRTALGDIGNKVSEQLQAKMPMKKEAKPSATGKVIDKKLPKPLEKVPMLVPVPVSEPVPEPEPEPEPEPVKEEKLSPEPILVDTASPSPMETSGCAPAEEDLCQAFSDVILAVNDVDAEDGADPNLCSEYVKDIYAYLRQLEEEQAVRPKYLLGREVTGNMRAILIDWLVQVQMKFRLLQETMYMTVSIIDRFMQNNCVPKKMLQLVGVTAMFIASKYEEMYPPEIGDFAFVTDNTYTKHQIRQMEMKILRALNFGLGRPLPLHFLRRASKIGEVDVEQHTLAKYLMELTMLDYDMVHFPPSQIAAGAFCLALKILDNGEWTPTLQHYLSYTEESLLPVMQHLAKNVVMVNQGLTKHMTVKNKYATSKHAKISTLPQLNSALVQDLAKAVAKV
# [3] = target: Cyclin-dependent kinase 7/ cyclin H (Homo sapiens) (UniProt P51946+P50613); assay: Inhibition of CDK7/cyclin H (unknown origin) in presence of [gamma-33P]-ATP […]; type: protein-complex assay
# CDK9/cyclin T1 = CDK9/cyclin T1 (Homo sapiens, UniProt P50750); assay: Inhibition of CDK9/cyclin T1 (unknown origin) in presence of [gamma-33P]-ATP […]; type: protein-complex assay; details: read-out: Ki(app)
# Chain of CDK9/cyclin T1 (O60563 whole entry): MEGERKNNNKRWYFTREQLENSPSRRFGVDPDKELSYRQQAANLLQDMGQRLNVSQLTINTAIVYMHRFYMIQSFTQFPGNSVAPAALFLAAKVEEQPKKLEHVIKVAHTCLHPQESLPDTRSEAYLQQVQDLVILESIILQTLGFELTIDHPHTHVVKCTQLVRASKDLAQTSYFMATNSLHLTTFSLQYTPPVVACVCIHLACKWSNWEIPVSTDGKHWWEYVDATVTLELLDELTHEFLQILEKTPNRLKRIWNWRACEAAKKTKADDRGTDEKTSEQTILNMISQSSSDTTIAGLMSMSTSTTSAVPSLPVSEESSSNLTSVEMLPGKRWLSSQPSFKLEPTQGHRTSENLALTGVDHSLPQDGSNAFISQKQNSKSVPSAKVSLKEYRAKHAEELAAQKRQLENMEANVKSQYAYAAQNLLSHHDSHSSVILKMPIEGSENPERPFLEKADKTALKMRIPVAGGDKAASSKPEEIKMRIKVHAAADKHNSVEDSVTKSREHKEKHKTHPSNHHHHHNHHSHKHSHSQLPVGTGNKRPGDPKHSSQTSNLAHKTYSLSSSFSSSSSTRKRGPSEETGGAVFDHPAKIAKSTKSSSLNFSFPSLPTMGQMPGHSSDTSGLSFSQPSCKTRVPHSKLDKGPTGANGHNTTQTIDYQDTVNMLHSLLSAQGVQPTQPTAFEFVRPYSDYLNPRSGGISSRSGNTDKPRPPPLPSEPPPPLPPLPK
# Chain of CDK9/cyclin T1 (P50750 whole entry): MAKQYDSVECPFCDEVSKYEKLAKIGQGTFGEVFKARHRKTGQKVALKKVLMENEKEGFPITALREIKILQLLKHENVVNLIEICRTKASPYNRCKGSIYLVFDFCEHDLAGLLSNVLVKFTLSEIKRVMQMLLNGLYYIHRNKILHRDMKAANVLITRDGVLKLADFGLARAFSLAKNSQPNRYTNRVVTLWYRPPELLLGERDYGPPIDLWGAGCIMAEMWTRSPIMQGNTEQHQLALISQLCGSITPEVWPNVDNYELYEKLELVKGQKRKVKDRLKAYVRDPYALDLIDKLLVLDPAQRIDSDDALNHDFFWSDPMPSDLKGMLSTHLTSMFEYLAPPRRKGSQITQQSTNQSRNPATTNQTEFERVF
# [4] = target: Cyclin-dependent kinase 4/6 (Homo sapiens) (UniProt P11802+Q00534); assay: Inhibition of CDK4/6 in human MV4-11 cells assessed as reduction in Rb phosphorylation at Ser780 after 12 to 24 hrs by Western blot analysis; type: cell-based
# Chain of Cyclin-dependent kinase 4/6 (Homo sapiens) (P11802 whole entry, looked up): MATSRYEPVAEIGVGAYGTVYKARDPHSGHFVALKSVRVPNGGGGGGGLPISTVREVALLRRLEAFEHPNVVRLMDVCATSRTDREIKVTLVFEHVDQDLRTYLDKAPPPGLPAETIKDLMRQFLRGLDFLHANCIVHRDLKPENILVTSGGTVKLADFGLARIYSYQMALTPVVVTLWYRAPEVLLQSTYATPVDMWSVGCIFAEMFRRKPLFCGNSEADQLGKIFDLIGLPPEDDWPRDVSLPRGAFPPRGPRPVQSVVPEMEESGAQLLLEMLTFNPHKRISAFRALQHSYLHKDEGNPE
# Chain of Cyclin-dependent kinase 4/6 (Homo sapiens) (Q00534 whole entry, looked up): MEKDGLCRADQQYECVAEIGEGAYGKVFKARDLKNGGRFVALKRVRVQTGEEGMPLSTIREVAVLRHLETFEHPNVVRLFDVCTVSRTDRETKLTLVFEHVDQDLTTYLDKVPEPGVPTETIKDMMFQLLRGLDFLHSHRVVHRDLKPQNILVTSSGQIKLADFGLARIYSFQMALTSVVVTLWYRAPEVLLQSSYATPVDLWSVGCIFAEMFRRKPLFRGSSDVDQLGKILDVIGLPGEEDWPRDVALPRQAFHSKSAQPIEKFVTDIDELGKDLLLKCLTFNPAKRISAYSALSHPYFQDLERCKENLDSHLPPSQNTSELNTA
# Procedure, shortened: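 MV4-11 cells treated 12 or 24 h across a dose series; Rb phospho-Ser780 detected by Western blot with β-actin as loading control; two independent experiments.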
# Cytochrome P450 3A4 = Cytochrome P450 3A4 (Homo sapiens, UniProt P08684); assay: Inhibition of CYP3A4 in human liver microsomes using midazolam as substrate in presence of NADPH; type: ADME
# Chain of Cytochrome P450 3A4 (P08684 whole entry, canonical isoform): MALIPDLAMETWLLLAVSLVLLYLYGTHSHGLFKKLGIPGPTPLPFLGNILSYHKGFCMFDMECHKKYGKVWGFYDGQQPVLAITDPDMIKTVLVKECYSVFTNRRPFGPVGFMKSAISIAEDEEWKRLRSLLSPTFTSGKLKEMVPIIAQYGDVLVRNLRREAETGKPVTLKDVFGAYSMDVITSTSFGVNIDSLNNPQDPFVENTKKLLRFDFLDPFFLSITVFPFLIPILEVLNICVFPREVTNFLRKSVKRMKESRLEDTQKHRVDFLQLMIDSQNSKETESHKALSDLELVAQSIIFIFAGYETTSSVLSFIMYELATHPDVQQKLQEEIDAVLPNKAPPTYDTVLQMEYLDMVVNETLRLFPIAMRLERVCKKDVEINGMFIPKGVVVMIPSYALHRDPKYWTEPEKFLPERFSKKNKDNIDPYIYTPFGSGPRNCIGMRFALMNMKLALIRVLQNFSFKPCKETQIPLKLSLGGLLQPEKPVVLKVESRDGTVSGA
# Procedure, shortened: (§1)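 Human liver microsomes with NADPH and isoform-specific probe substrate (midazolam CYP3A4, dextromethorphan CYP2D6, ethoxyresorufin CYP1A, tolbutamide CYP2C9, mephenytoin CYP2C19); IC50 reported in µM.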
# Cytochrome P450 2D6 = Cytochrome P450 2D6 (Homo sapiens, UniProt P10635); assay: Inhibition of CYP2D6 in human liver microsomes using dextromethorphan as substrate in presence of NADPH; type: ADME; procedure, shortened: as §1
# Chain of Cytochrome P450 2D6 (P10635 whole entry): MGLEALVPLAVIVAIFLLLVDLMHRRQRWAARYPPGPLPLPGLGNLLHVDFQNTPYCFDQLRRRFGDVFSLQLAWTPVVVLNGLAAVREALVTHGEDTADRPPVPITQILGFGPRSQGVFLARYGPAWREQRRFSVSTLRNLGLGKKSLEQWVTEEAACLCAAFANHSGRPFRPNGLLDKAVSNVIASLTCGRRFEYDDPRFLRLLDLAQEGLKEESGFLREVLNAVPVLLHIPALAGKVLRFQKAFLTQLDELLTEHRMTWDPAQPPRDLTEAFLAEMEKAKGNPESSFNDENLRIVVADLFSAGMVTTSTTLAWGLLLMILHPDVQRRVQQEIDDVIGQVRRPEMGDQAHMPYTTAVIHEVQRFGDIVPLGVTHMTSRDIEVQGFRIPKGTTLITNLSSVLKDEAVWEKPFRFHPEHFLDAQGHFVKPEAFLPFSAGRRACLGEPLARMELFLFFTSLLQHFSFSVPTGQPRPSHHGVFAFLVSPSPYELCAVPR
# Cytochrome P450 1A2 = Cytochrome P450 1A2 (Homo sapiens, UniProt P05177); assay: Inhibition of CYP1A2 in human liver microsomes using ethoxyresorufin as substrate in presence of NADPH; type: ADME; procedure, shortened: as §1
# Chain of Cytochrome P450 1A2 (P05177 whole entry): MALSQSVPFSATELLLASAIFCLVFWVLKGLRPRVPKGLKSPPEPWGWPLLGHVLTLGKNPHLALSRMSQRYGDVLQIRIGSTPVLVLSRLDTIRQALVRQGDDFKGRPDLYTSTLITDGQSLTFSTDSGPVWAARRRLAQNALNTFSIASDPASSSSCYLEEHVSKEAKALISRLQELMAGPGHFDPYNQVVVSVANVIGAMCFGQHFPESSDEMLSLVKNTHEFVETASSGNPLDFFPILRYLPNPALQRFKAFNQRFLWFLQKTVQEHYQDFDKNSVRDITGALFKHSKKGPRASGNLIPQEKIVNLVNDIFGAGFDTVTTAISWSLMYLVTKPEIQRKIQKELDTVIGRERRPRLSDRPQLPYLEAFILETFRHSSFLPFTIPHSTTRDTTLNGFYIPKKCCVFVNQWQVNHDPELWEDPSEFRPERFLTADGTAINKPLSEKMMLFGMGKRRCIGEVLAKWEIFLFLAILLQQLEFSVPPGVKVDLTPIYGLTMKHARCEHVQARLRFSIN
# Cytochrome P450 2C9 = Cytochrome P450 2C9 (Homo sapiens, UniProt P11712); assay: Inhibition of CYP2C9 in human liver microsomes using tolbutamide as substrate in presence of NADPH; type: ADME; procedure, shortened: as §1
# Chain of Cytochrome P450 2C9 (P11712 whole entry): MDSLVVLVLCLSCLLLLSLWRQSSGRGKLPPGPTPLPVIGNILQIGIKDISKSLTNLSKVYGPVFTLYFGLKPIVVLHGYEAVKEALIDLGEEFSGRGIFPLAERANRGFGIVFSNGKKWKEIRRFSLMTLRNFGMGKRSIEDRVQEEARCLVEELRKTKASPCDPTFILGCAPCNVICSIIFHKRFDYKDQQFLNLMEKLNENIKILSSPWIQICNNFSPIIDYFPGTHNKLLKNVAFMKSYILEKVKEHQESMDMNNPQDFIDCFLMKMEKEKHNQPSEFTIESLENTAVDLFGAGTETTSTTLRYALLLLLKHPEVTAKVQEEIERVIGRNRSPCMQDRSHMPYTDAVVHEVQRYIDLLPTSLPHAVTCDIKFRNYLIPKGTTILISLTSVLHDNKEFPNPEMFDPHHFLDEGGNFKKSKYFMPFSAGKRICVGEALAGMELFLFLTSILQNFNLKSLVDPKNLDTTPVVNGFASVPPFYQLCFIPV
# [5] = Octanol/aqueous buffer partition co-efficient, log D of the compound at pH 7.4 by shake-flask method; type: physicochemical
# [6] = Dissociation constant, pKa of the compound by pH-metric titration method; type: physicochemical
# [7] = Apparent permeability co-efficient from apical to basolateral side in human Caco2 cells; type: ADME, cell-based; details: Caco-2
# Procedure, shortened: (§2)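 Caco-2 monolayer assay measuring the apparent permeability coefficient (P_app, 10^-6 cm/s) in the A→B and B→A directions. Efflux ratio is the mean P_app B-A divided by the mean P_app A-B.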
# [8] = Apparent permeability co-efficient from basolateral to apical side in human Caco2 cells; type: ADME, cell-based; details: Caco-2; procedure, shortened: as §2
# [9] = Efflux ratio of apparent permeability co-efficient from basolateral to apical side over apical to basolateral side in human Caco2 cells; type: ADME, cell-based; details: Caco-2; procedure, shortened: as §2
# [10] = Clearance in albino Wistar rat at 5 mg/kg, iv up to 24 hrs by LC-MS/MS analysis; type: ADME, organism-based; details: in vivo
# [11] = Tmax in albino Wistar rat at 20 mg/kg administered via oral gavage measured up to 24 hrs by LC-MS/MS analysis; type: ADME, organism-based; details: in vivo
# Procedure, shortened: (§3)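 Single-dose pharmacokinetics in male animals: albino Wistar rats given 5 mg/kg IV or 20 mg/kg PO, and BALB/c mice given 2 mg/kg IV or 10 mg/kg PO.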
# [12] = Oral bioavailability in albino Wistar rat at 20 mg/kg measured up to 24 hrs by LC-MS/MS analysis; type: ADME, organism-based; details: in vivo; procedure, shortened: as §3
# [13] = Clearance in BALB/c mouse at 2 mg/kg, iv up to 24 hrs by LC-MS/MS analysis; type: ADME, organism-based; details: in vivo
# [14] = Volume of distribution at steady state in BALB/c mouse at 2 mg/kg, iv up to 24 hrs by LC-MS/MS analysis; type: ADME, organism-based; details: in vivo, read-out: Vdss; procedure, shortened: as §3
# [15] = AUC (0 to t) in BALB/c mouse at 10 mg/kg administered via oral gavage measured up to 24 hrs by LC-MS/MS analysis; type: ADME, organism-based; design: dose 10 mg/kg, time < 24 hr, route oral; details: in vivo
# Mus musculus [16] = assay: Toxicity in nude BALB/c mouse assessed as overt toxicity at 20 to 100 mg/kg, po qd measured up to 14 days post dose; type: organism-based; details: in vivo, 336 h
# MV4-11 [17] = assay: Antitumor activity against human MV4-11 cells xenografted in nude BALB/c mouse assessed as tumor growth inhibition at 100 mg/kg, po qd administered for 33 consecutive days and left untreated for another 50 days; type: functional, organism-based
# MV4-11 [18] = assay: Antitumor activity against human MV4-11 cells xenografted in nude BALB/c mouse assessed as median survival time at 100 mg/kg, po qd administered for 33 consecutive days and left untreated for another 50 days (reference value: 33 days); type: functional
# MV4-11 [19] = assay: Antitumor activity against human MV4-11 cells xenografted in nude BALB/c mouse assessed as tumor volume at 100 mg/kg, po qd administered for 33 consecutive days measured on day 31; type: functional
# MV4-11 [20] = assay: Antitumor activity against human MV4-11 cells xenografted in nude BALB/c mouse assessed as tumor growth inhibition at 100 mg/kg, po qd administered for 33 consecutive days measured post last dose; type: functional; details: MV4-11, po, read-out: TGI
# Mus musculus [21] = assay: Toxicity in nude BALB/c mouse xenografted with human MV4-11 cells assessed as overt toxicity at 100 mg/kg, po qd for 33 consecutive days and left untreated for another 50 days; type: organism-based; details: in vivo, 1200 h
# MV4-11 [22] = assay: Cell cycle arrest in human MV4-11 cells assessed as accumulation at G1 phase at 0.04 uM after 24 hrs by propidium iodide staining based flow cytometry (reference value: 61.01%); type: functional
# MV4-11 [23] = assay: Cell cycle arrest in human MV4-11 cells assessed as accumulation at S phase at 0.04 uM after 24 hrs by propidium iodide staining based flow cytometry (reference value: 19.07%); type: functional
# MV4-11 [24] = assay: Cell cycle arrest in human MV4-11 cells assessed as accumulation at sub-G1 phase at 0.20 uM after 24 hrs by propidium iodide staining based flow cytometry (reference value: 1.99%); type: functional
# MV4-11 [25] = assay: Cell cycle arrest in human MV4-11 cells assessed as accumulation at G1 phase at 0.20 uM after 24 hrs by propidium iodide staining based flow cytometry (reference value: 61.01%); type: functional
# MV4-11 [26] = assay: Cell cycle arrest in human MV4-11 cells assessed as accumulation at G2/M phase at 0.20 uM after 24 hrs by propidium iodide staining based flow cytometry (reference value: 17.94%); type: functional
# MV4-11 [27] = assay: Cell cycle arrest in human MV4-11 cells assessed as accumulation at sub-G1 phase at 0.40 uM after 24 hrs by propidium iodide staining based flow cytometry (reference value: 1.99%); type: functional
# MV4-11 [28] = assay: Cell cycle arrest in human MV4-11 cells assessed as accumulation at G1 phase at 0.40 uM after 24 hrs by propidium iodide staining based flow cytometry (reference value: 61.01%); type: functional
# Chain of Serine/threonine-protein kinase 16 (Homo sapiens) (O75716 whole entry, the tested form may be a part): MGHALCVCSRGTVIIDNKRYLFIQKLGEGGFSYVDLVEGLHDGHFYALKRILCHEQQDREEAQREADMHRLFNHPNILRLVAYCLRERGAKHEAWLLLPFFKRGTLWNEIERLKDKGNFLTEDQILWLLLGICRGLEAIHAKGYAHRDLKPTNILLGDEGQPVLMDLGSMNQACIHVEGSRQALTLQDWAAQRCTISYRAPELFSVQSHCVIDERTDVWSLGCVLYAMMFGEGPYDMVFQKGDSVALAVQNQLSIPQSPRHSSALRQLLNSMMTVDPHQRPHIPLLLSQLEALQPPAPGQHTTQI
smiles,measurement,setting,value
Cc1nc(NC2CCCC2)sc1-c1ccnc(Nc2ccc(N3CCOCC3)cn2)n1,inhibition,[1],Active
same,Ki(app),[2],inactive
same,Ki(app),[3],inactive
same,Ki,CDK9/cyclin T1,> 5 µM
same,inhibition,[4],Dose-dependent effect
same,IC50,Cytochrome P450 3A4,> 25 µM
same,IC50,Cytochrome P450 2D6,> 25 µM
same,IC50,Cytochrome P450 1A2,> 25 µM
same,IC50,Cytochrome P450 2C9,> 25 µM
same,logD,[5],4.4
same,pKa,[6],3.98 to 5.68
same,Papp A→B,[7],10.1 ×10⁻⁶ cm/s
same,Papp B→A,[8],3.98 ×10⁻⁶ cm/s
same,efflux ratio,[9],0.396 to 4
same,clearance,[10],11.8 mL/min/kg
same,Tmax,[11],3.7 h
same,bioavailability,[12],25.1 to 27%
same,clearance,[13],58.3 mL/min/kg
same,Vd,[14],5.6 L/kg
same,AUC(0-t) at 24 h,[15],5.9 µM·h
same,Activity,Mus musculus [16],Non-Toxic
same,TGI,MV4-11 [17],Active
same,MST,MV4-11 [18],55 days
same,T/C,MV4-11 [19],30%
same,inhibition in vivo at 100 mg/kg,MV4-11 [20],76%
same,Activity,Mus musculus [21],Non-Toxic
CC(=O)c1c(C)c2cnc(Nc3ccc(N4CCNCC4)cn3)nc2n(C2CCCC2)c1=O [PALBOCICLIB],Activity,MV4-11 [22],68.17%
same,Activity,MV4-11 [23],15.52%
same,Activity,MV4-11 [24],4.22%
same,Activity,MV4-11 [25],80.66%
same,Activity,MV4-11 [26],5.74%
same,Activity,MV4-11 [27],2.93%
same,Activity,MV4-11 [28],85.35%
